According to ChEMBL document CHEMBL4138056, “T- and B-cell immunosuppressive activity of novel α-santonin analogs with humoral and cellular immune response in Balb/c mice” (Medchemcomm, 2017):

Tests used:
[1] = test system: B-cell line; assay: Cytotoxicity against Balb/c mouse B cells assessed as decrease cell survival at 10 uM by MTT assay; type: cell-based
In short: (§1)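 Balb/c splenocytes (RBC lysed with tris-ammonium chloride, trypan blue viability) seeded at 1×10^6 cells/mL with Con A or LPS (10 μg/mL each) and test agent at 1, 10 or 100 μM for 48 h at 37 °C, 5% CO2; MTT added for 4 h, formazan dissolved in DMSO, OD 540 nm. Cytotoxicity scored +/−; triplicate, three separate experiments.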

[2] = test system: Murine T-cell line; assay: Cytotoxicity against Balb/c mouse T cells assessed as decrease in cell survival at 100 uM by MTT assay; type: cell-based; in short: as §1
[3] = test system: Murine T-cell line; assay: Immunosuppressive activity in Balb/c mouse T cells assessed as inhibition of ConA-induced cell proliferation at 10 uM after 48 hrs by MTT assay relative to control
[4] = test system: Murine T-cell line; assay: Immunosuppressive activity in Balb/c mouse T cells assessed as inhibition of ConA-induced cell proliferation at 100 uM after 48 hrs by MTT assay relative to control
[5] = test system: B-cell line; assay: Cytotoxicity against Balb/c mouse B cells assessed as decrease cell survival at 1 uM by MTT assay; type: cell-based; in short: as §1
[6] = test system: B-cell line; assay: Immunosuppressive activity in Balb/c mouse B cells assessed as inhibition of LPS-induced cell proliferation at 100 uM after 48 hrs by MTT assay relative to control; type: functional
In short: (§2)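 Balb/c spleen single-cell suspension, RBCs lysed with tris-ammonium chloride, viability by trypan blue; 1×10^6 cells/mL stimulated with LPS (10 μg/mL) for B cells, test agent 1, 10 or 100 μM, 48 h at 37 °C, 5% CO2. MTT 4 h, DMSO solubilization, OD 540 nm; % change vs mitogen control; triplicate, three separate experiments.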

[7] = test system: Murine T-cell line; assay: Cytotoxicity against Balb/c mouse T cells assessed as decrease in cell survival at 1 uM by MTT assay; type: cell-based; in short: as §1
[8] = test system: B-cell line; assay: Immunosuppressive activity in Balb/c mouse B cells assessed as inhibition of LPS-induced cell proliferation at 10 uM after 48 hrs by MTT assay relative to control; type: functional; in short: as §2
[9] = test system: B-cell line; assay: Immunostimulant activity in Balb/c mouse B cells assessed as induction of LPS-induced cell proliferation at 1 uM after 48 hrs by MTT assay relative to control; type: cell-based; in short: as §2
[10] = test system: B-cell line; assay: Cytotoxicity against Balb/c mouse B cells assessed as decrease cell survival at 100 uM by MTT assay; type: cell-based; in short: as §1
[11] = test system: Murine T-cell line; assay: Cytotoxicity against Balb/c mouse T cells assessed as decrease in cell survival at 10 uM by MTT assay; type: cell-based; in short: as §1
[12] = test system: Murine T-cell line; assay: Immunosuppressive activity in Balb/c mouse T cells assessed as inhibition of ConA-induced cell proliferation at 1 uM after 48 hrs by MTT assay relative to control
[13] = test system: B-cell line; assay: Immunostimulant activity in Balb/c mouse B cells assessed as induction of LPS-induced cell proliferation at 10 uM after 48 hrs by MTT assay relative to control; type: cell-based; in short: as §2
[14] = test system: B-cell line; assay: Immunosuppressive activity in Balb/c mouse B cells assessed as inhibition of LPS-induced cell proliferation at 1 uM after 48 hrs by MTT assay relative to control; type: functional; in short: as §2
[15] = test system: B-cell line; assay: Immunostimulant activity in Balb/c mouse B cells assessed as induction of LPS-induced cell proliferation at 100 uM after 48 hrs by MTT assay relative to control; type: cell-based; in short: as §2
[16] = test system: Murine T-cell line; assay: Immunostimulant activity in Balb/c mouse T cells assessed as induction of ConA-induced cell proliferation at 100 uM after 48 hrs by MTT assay relative to control
[17] = test system: Mus musculus; assay: Inhibition of delayed-type hypersensitivity reaction in Balb/c mouse assessed as decrease in sheep RBC-induced footpad thickness at 12.5 mg/kg, po qd administered 6 consecutive days followed by sheep RBC challenge measured after 24 to 48 hrs by spheromicrometer relative to control; type: functional
In short: (§3)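 Female Balb/c mice, groups of six, SRBC-immunized; oral dosing starting 2 h after SRBC, then once daily. Six days later baseline left hind footpad thickness read by spheromicrometer, then intradermal footpad challenge with 20 μL of 5×10^9 SRBC/mL; thickness re-measured at 24 and 48 h versus control group.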

[18] = test system: Mus musculus; assay: Inhibition of humoral immune response in Balb/c mouse assessed as decrease in sheep RBC hemagglutination at 25 mg/kg, po qd administered 6 consecutive days measured on day 7 by micro titration method relative to control; type: functional; details: 168 h
In short: (§4)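 Female Balb/c mice, groups of six, immunized with SRBC and dosed orally; blood taken on day 7 for primary antibody titre, hemagglutination titre determined by modified microtitration; suppression versus control group.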

[19] = test system: Mus musculus; assay: Inhibition of humoral immune response in Balb/c mouse assessed as decrease in sheep RBC hemagglutination at 6.25 mg/kg, po qd administered 6 consecutive days measured on day 7 by micro titration method relative to control; type: functional; details: 168 h; in short: as §4
[20] = test system: Mus musculus; assay: Inhibition of delayed-type hypersensitivity reaction in Balb/c mouse assessed as decrease in sheep RBC-induced footpad thickness at 25 mg/kg, po qd administered 6 consecutive days followed by sheep RBC challenge measured after 24 to 48 hrs by spheromicrometer relative to control; type: functional; in short: as §3
[21] = test system: Murine T-cell line; assay: Immunostimulant activity in Balb/c mouse T cells assessed as induction of ConA-induced cell proliferation at 10 uM after 48 hrs by MTT assay relative to control

Structure (SMILES)	Activity [1]	Activity [2]	inhibition at 10 µM [3] [%]	inhibition at 100 µM [4] [%]	Activity [5]	inhibition at 100 µM [6] [%]	Activity [7]	inhibition at 10 µM [8] [%]	Activity [10]	Activity [11]	inhibition at 1 µM [12] [%]	inhibition at 1 µM [14] [%]	further results
Cc1cc(OC(=O)C(C)C)c(C)c2c1CC[C@H]1[C@H](C)C(=O)O[C@@H]21	Non-Toxic	Non-Toxic	61.5	73.2	Non-Toxic	52.1	Non-Toxic	33.3	Non-Toxic	Non-Toxic	53.3	–	Activity [9]: 20.83%
CCCCCCCC(=O)Oc1cc(C)c2c(c1C)[C@@H]1OC(=O)[C@@H](C)[C@@H]1CC2	Non-Toxic	Toxic	43.1	4.22	Non-Toxic	57.3	Non-Toxic	–	Toxic	Non-Toxic	50.4	37.5	Activity [13]: 53.12%
Cc1cc(OCc2ccccc2)c(C)c2c1CC[C@H]1[C@H](C)C(=O)O[C@@H]21	Non-Toxic	Toxic	60	–	Non-Toxic	–	Non-Toxic	74	Toxic	Non-Toxic	58	53	Activity [15]: 29%; Activity [16]: 16%
Cc1cc(OC(=O)C(C)(C)C)c(C)c2c1CC[C@H]1[C@H](C)C(=O)O[C@@H]21	Non-Toxic	Non-Toxic	58.1	75	Non-Toxic	80.5	Non-Toxic	66	Non-Toxic	Non-Toxic	35.1	48.7	inhibition in vivo at 12.5 mg/kg [17]: 30%; inhibition in vivo at 25 mg/kg [18]: 41%; inhibition in vivo at 6.25 mg/kg [19]: 28%; inhibition in vivo at 25 mg/kg [20]: 35%
CC1=C2[C@H]3OC(=O)[C@@H](C)[C@@H]3CC[C@@]2(C)C=CC1=O [SANTONIN]	Non-Toxic	Non-Toxic	–	8.16	Non-Toxic	33.2	Non-Toxic	27.1	Non-Toxic	Non-Toxic	35.4	19	Activity [21]: 3.55%
